This sample holds only a part of the variants without activity.
B1: tRNA (parent)
chain: GUUCCGUUGGCGUAAUGGUAACGCGUCUCCCUCCUAAGGAGAAGACUGCGGGUUCGAGUCCCGUACGGAACG

Variants of: B1
Assay: yeast fitness relative to wild type (ratio to wild type); higher = fitter; tRNA-Arg(CCU), competitive growth, 37 C, YPD
In short: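 A pool of Saccharomyces cerevisiae strains, each with a tRNA-Arg(CCU) gene variant at the native genomic locus, was competed in YPD at 37°C for 24 hours across six parallel replicates. The variants had been chemically synthesised at a 3% per-site mutation rate over 69 sites, and gene amplicons before and after competition were read by 100-nucleotide paired-end sequencing. Darwinian fitness relative to wild type rested on changes in genotype frequencies. Genotypes required ≥ 100 starting reads, and estimates < 0.5 were set to 0.5.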

Variant | yeast fitness
A21U C33G A57C | ≤ 0.5
C22G A45G U53A C66G | 0.565
C22A C31G | 0.749
C22A C31U | 1.07
A21U C27G U28C C30U U53G C61A | 0.78
C22A G67U | 0.774
A21U U26A | 0.722
A21U A42C C62G | ≤ 0.5
A21U C49U U54A U64C | ≤ 0.5
A21U A57C G58A A70C | ≤ 0.5
C22A U47A G63C | ≤ 0.5
A21U C33G A70U | ≤ 0.5
C22G C24G U54A A69U | ≤ 0.5
C22A C33U U54G | ≤ 0.5
A21U G52C A57G C61U | ≤ 0.5
C22A A45U G63A | 0.558
A21U G23C | 0.579
C22A C24A U54A | ≤ 0.5
A21U C66U | 0.78
C22A C31G A37G G38C A43G G58C | 0.532
C22A C31A U53C A57C | ≤ 0.5

Variant | yeast fitness
A21U C30U | 0.646
A21U A45G C49A | ≤ 0.5
A21U C24U U26A A43U | 0.668
A21U C24A A45U | ≤ 0.5
C22A G23C C27U | ≤ 0.5
C22A G51C A57U | 0.624
A21U C24G U54G C55G C62U | ≤ 0.5
A21U C27G A36U G39C | ≤ 0.5
C22A C31U A43U | 0.623
A21U A40U | 0.728
C22A C27G U28A C30A C34G G48C | ≤ 0.5
C22A C55G | 0.63
C22A C55U | 0.918
C22A C30U A42C A57U G67A A70U | ≤ 0.5
C22G C27A A43C | 0.587
C22G A40U A43U | 0.503
C22G A40U A43C | 0.698
C22A A43U C60A A65G | 0.683
C22G A45C | 0.583
C22A C24U | 0.74
A21U U47G G67A A69G | ≤ 0.5

Variant | yeast fitness
C22A C49G G67A | ≤ 0.5
C22A G23C | 0.535
A21U C31G U32A | 0.585
C22A A69U A70C | 0.685
C22A A70G | 0.948
C22A A70C | 0.877
C22A A70U | 1.01
C22A C24U G44C G48A | ≤ 0.5
C22A G51C C66U | ≤ 0.5
C22A G23A A37G A69U | ≤ 0.5
C22A A45C C66G | 0.691
C22A A45C C66A | ≤ 0.5
C22G A70G | 0.86
A21U C30U U32A G68C | ≤ 0.5
C22A A43C G56A | 0.853
A21U A45U G51A C55G A65C | ≤ 0.5
C22G A37G | 0.697
A21U C27G C30G | ≤ 0.5
C22G C24A | 0.673
C22G C24U G44C | 0.59
C22G C24U G44A | 0.555

Variant | yeast fitness
A21U C61U | 0.709
A21U C34A G50C | 0.535
A21U U32G A37G A45G C55A | ≤ 0.5
C22G A36G A37C C46A C49G | ≤ 0.5
C22A C24A U26C C60G C61U | ≤ 0.5
C22G C27G C29G C49U | ≤ 0.5
A21U C33A | 0.578
C22A G23C C49G | ≤ 0.5
A21U G67C A69U | ≤ 0.5
C22A C24U A36U | ≤ 0.5
C22A C29A G44C | 0.605
C22A G48C G51A C55A C66A | ≤ 0.5
A21U U32A A70G | ≤ 0.5
A21U C30U A65G C66G | 0.638
A21U C27G C33G A69U | ≤ 0.5
A21U C29G | 0.561
A21U C29U | 0.588
C22G | 0.988
C22A | 1
C22G C24G G50A | 0.694
A21U U28G C55A G58A | ≤ 0.5

— the RNAGym collection of RNA variant scans (doi:10.1126/science.aae0568)
